# This is one part of a sample in which hits are shown more often than they occur.
# 697 NFkB inh: lowers PMA/ionomycin-induced NF-kB signal in 697 B cells; 697 B-cell NF-kB luciferase reporter, 16 h; inhibition, % at 4 µM; hit rate 0.33% among 330,000; AID 435022; in the data active means inhibition above about 35%
# CHOP UPR activ: activators of apoptotic arm of unfolded protein response (CHOP) | activation, % at 10 µM | CHO-CHOP luciferase reporter, UPR activation, luminescence; percent of tunicamycin response over DMSO baseline | hit rate 0.34% among 330,000;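 active means at 10 µM dose, activation of 40% or more, normalized to positive control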;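 further: 100% = tunicamycin at 10 µg/mL and 0% = DMSO alone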
#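 Material: CHO-CHOP cells, stable luciferase reporter of PERK-eIF2a-CHOP signalling; quantity: 500 reporter cells seeded per well; buffer or medium: F12 medium containing 10% fetal bovine serum; compound: one dose, 10 µM in 0.5% DMSO; incubation: 6 h compound treatment, 37 °C; measured by: Steady-Glo luciferase luminescence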
# Jurkat NFkB inh: inhibitors of the PMA/ionomycin-induced NF-kB reporter in Jurkat cells. inhibition, % at 4 µM. hit rate 0.53% among 330,000. PMA/ionomycin-induced NF-kB luciferase reporter, luminescence; in the data active means inhibition above about 50%
# UPR XBP1 act: activators of adaptive arm of unfolded protein response (XBP1) | hit rate 0.33% among 330,000 | activation, % at 20 µM | CHO-XBP1 luciferase reporter, IRE1-XBP1 UPR activation, luminescence; percent of tunicamycin response, DMSO as zero | AID 463104;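 active means versus positive control, 20 µM dose yields 30% or more activation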;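 further: 100% = tunicamycin at 10 µg/mL and 0% = DMSO only wells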
#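 Assay system: IRE1-XBP1 luciferase reporter CHO line. Input: 1000 cells/well. Buffer or medium: F12 with 10% serum. Doses: 20 µM, 1% DMSO. Times: overnight seeding at 37 °C, 6 h compound treatment at 37 °C. Technique: Steady-Glo luciferase glow luminescence, 10 min after reagent addition.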
# CHOP inhibitor: blocks CHOP induction under ER stress | CHO-K1 CHOP-promoter luciferase, tunicamycin-induced, 15-18 h | inhibition, % at 10 µM | hit rate 3.8% among 220,000 | AID 2732;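 active means compounds that reduced the stress-induced luciferase reporter signal by more than about 70% of percent inhibition, limit read from the data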;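 further: 0% = tunicamycin plus vehicle and 100% = wells without tunicamycin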
# Numbers without * were called inactive; . = not tested or not shown; ! = repeats disagree.
SMILES,697 NFkB inh,CHOP UPR activ,Jurkat NFkB inh,UPR XBP1 act,CHOP inhibitor
O=C(NNC(=O)C12CC3CC(CC(C3)C1)C2)c1ccccc1O,9.9,1.8,-0.8,-1.2,.
O=C/C(=C\Nc1ccc(Cl)cn1)c1nc2cc(Cl)ccc2o1,-17.0,0.1,-5.6,2.3,75.0*
CC1(C)CC(CC(=O)Nc2ccc([N+](=O)[O-])cc2)C(=O)O1 (centres undefined),24.7,-2.3,9.2,1.2,12.2
C[C@@]12C(=O)N(c3ccc(Br)cc3)C(=O)N1[C@@H]1c3ccccc3OC[C@@H]1[C@H]2c1ccccc1,8.0,0.7,-1.2,-1.3,.
Cc1snnc1C(=O)NC(=S)Nc1ccccc1,10.0,0.5,3.4,0.8,6.9
O=C(NCc1n[nH]c(=S)n1-c1cccc(C(F)(F)F)c1)c1ccc(S(=O)(=O)N2CCCCC2)cc1,-20.4,-0.5,3.8,-1.8,.
CCCc1cc(=O)[nH]c(Nc2ccc(OC)c(Cl)c2)n1,-6.4,-1.9,4.7,-1.2,77.5*
Cc1cc(NC(=O)CCOc2ccc(F)cc2)no1,.,.,.,.,10.5
Cc1oc(C)c2c(=O)ccc3c(c12)OC(N)=C(C#N)C3c1ccccc1Cl (centres undefined),13.6,0.4,7.6,-2.0,81.4*
O=[N+]([O-])c1c(NCCCO)cc(SCc2ccco2)c2nonc12,-10.1,0.0,7.0,-0.7,19.5
COC(=O)C(C)Oc1ccc(-c2nccc(-c3cccs3)n2)cc1 (centres undefined),-42.7,7.0,-0.4,-0.2,91.5*
CN(C)C(=O)Cn1cnc2c(cnn2-c2ccccc2Cl)c1=O,18.5,0.7,-9.5,-0.9,89.4*
CCOc1ccccc1OCC(=O)NCc1ccco1,8.1,0.4,-4.8,0.3,76.8*
COc1ccc(C(Nc2ccc(S(=O)(=O)NCC3CCCO3)cc2)C(=O)NC(C)(C)C)cc1OC (centres undefined),8.8,-0.6,-4.4,0.3,-11.7
CC(O)CNc1nc2sc3c(c2c(=O)n1CCc1ccccc1)CCCCC3 (centres undefined),-15.3,3.8,-30.0,2.4,91.1*
CC1(C)SC(=S)N(NC(=O)Nc2cccc3ccccc23)C1N(O)C(=O)Nc1ccccc1 (centres undefined),8.4,1.6,12.3,4.5,100.4*
CCOC(=O)Cc1csc(NC(=O)c2c(O)c3ccccc3n(CC(C)C)c2=O)n1,21.0,16.0,8.1,4.1,85.0*
CC(=O)Nc1ccccc1NC(=O)C/C(C)=N/NC(=O)Cc1cccc2ccccc12,1.0,0.7,17.4,0.2,.
Cc1nc(NC(=O)COC(=O)CCc2ccccc2)c(Cl)cc1Cl,16.4,-0.9,-5.6,-3.2,.
Cc1cc(Br)c(OCc2ccc(C(=O)N/N=C/c3ccc[nH]3)cc2)c(Br)c1,0.2,41.4*,-3.7,98.8*,.
Cc1c(CCOC(=O)CC23CC4CC(CC(C)(C4)C2)C3)sc[n+]1CC(=O)c1ccccc1,-25.3,-0.6,6.2,-1.8,53.8
O=C(Nc1ccc(Cl)cc1)/C(=C/c1ccc([N+](=O)[O-])cc1)c1nc2ccccc2s1,.,.,.,.,104.7*
Cc1nn(CC(O)CN2c3ccccc3Sc3ccccc32)c(C)c1Br (centres undefined),-12.1,-2.0,6.7,-0.9,76.6*
CCCC(=O)OC(C(=O)Nc1cc(C(F)(F)F)ccc1Cl)c1ccccc1 (centres undefined),18.4,1.6,15.4,-0.9,26.9
CCCCCn1c(SCCCC)nc2c1c(=O)[nH]c(=O)n2C,-18.7,0.3,10.1,7.1,68.7
SMILES,697 NFkB inh,CHOP UPR activ,Jurkat NFkB inh,UPR XBP1 act,CHOP inhibitor
COC(=O)c1cc(N=Nc2sc(N)nc2C)cc(C(=O)OC)c1,4.6,0.5,39.0,28.2,80.2*
O=C(NC(=S)NC(CO)c1ccccc1)c1ccc(F)cc1 (centres undefined),-11.4,0.1,-7.1,-0.1,.
Cc1noc(C)c1C(=O)Nc1sc2c(c1C(N)=O)CCCCC2,1.8,3.7,-1.9,-0.3,91.3*
Cc1ccc2nc(NC(=O)CCNS(=O)(=O)c3cccs3)sc2c1,5.8,-0.9,-18.9,0.2,73.3*
CC(=O)c1ccc(NC(=O)c2ccc([N+](=O)[O-])o2)cc1,9.9,27.9,16.2,-3.4,.
Cn1nnnc1Sc1ncnc2scc(-c3ccc(F)cc3)c12,-123.8,5.1,-81.6,4.9,-21.6
O=S(=O)(c1ccc(S(=O)(=O)N2CCN(C/C=C/c3ccccc3)CC2)cc1)N1CCCC1,20.8,-2.9,9.6,-1.5,87.3*
N#Cc1cccnc1Oc1ccccc1,11.3,1.2,-2.5,-0.2,6.0
CCCn1c(=S)[nH]c2cc(C(=O)NCC3CCCO3)ccc2c1=O (centres undefined),17.2,0.0,-2.5,-3.2,8.1
Fc1ccccc1N1CCN(Cc2nc(-c3ccccc3)no2)CC1,3.8,1.3,-4.2,-1.6,86.3*
O=C/C(=C\Nc1ccc(Cl)cn1)c1nc2ccccc2o1,23.2,-0.4,3.0,-0.3,7.2
Clc1ccc(-c2nnc(CSc3nnc(-c4cccs4)o3)o2)cc1,-17.2,3.2,3.1,-2.3,70.4*
Cc1ccc2nc(SCC(=O)N3c4ccccc4CC3C)c(C)cc2c1 (centres undefined),-35.9,-0.6,-16.8,-1.9,77.8*
O=C(CNCC1CCCCC1)Nc1ccccc1N1CCCCC1,-27.1,0.2,9.5,2.4,78.7*
CN1CCN(CCCN2c3ccccc3Sc3ccc(C(F)(F)F)cc32)CC1,-17.4,-0.8,-0.7,-0.7,95.9*!
Cc1ccc(C)c(NC(=S)NNC(=O)c2csc3c2CCC(C)C3)c1 (centres undefined),0.6,0.2,-4.9,0.8,89.9*
COc1ccc(/C=C/C(=O)c2cc(Cl)cc(Cl)c2O)c(OC)c1,-12.4,5.8,10.5,3.7,70.6*
CCC(=O)Nc1ccc(N2CCCCC2)c(C(=O)Nc2ccccc2C)c1,11.1,-0.5,8.2,-1.7,72.0*
COc1ccc(/C=N/n2c(-c3ccccc3)n[nH]c2=S)cc1,-22.5,2.2,-7.1,-4.3,.
CC1(C)Cc2c(cnn2-c2ccccc2)C(NC(=O)CCN2CCCCO2)C1 (centres undefined),-39.9,1.1,13.7,-2.6,.
O=C(Nc1ccc(F)cc1)Nc1cc(OCC(F)(F)F)cc(OCC(F)(F)F)c1,-1.1,27.4,25.6,3.6,102.2*
NC(=O)CC(NC(=O)Cc1ccc(Br)cc1)c1ccc(N2CCN(c3ccc(F)cc3)CC2)c([N+](=O)[O-])c1 (centres undefined),-9.2,-1.9,18.7,-4.8,85.2*
Cc1noc(C)c1C(=O)Nc1nc(C23CC4CC(CC(C4)C2)C3)cs1,-9.7,6.4,9.7,2.7,83.1*
CN(C)c1ccc(C2Nc3ccccc3C(=O)N2CCCN2CCOCC2)cc1 (centres undefined),-17.6,-3.6,-8.0,-6.0,41.8
CCn1ccnc1CN(C)Cc1cn(-c2cccc(C)c2)nc1-c1cccc(F)c1,8.8,3.2,-11.7,-2.3,9.0
Cc1ccc(/C=C2/NC(=O)N(Cc3ccc(Br)cc3)C2=O)o1,1.4,1.8,-7.0,-2.9,104.7*
